Reference: paper PMC3668520 (FEBS Open Bio, 2013)
pEC50: −log10 of the molar value.

Columns and labels:
[1] = test system: B cells isolated from wt and EBI2-overexpressing C57BL/6 mice; test: Ex vivo B cell chemotaxis; assay type: cell-based, mouse
Procedure, shortened: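 B cells came from wt and EBI2-overexpressing C57BL/6 mice. 7α,25-OHC and/or test compound was placed in the lower chamber, and 200,000 cells went onto 5 μm-pore filters. After 5 h at 37 °C, migrated cells were quantified by CellTiterGlo luminescence. Agonist response is expressed as chemotactic index (four experiments). Inhibition was tested on EBI2-overexpressing cells with 0.1 nM 7α,25-OHC, relative to agonist alone (three experiments).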

FLAG-tagged human EBI2 = FLAG-tagged human EBI2 (Homo sapiens, UniProt P32249); test: [35S]GTPγS binding to membranes from CHO cells stably expressing EBI2; assay type: biochemical
Procedure, shortened: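 Membranes from CHO Flp-In cells stably expressing M1-FLAG-EBI2 or pcDNA5 (10 μg) were incubated 30 min with ligands and 1 nM [35S]GTPγS. WGA SPA beads (2.8 mg/mL) were then added for 30 min, followed by centrifugation and scintillation counting. Nonspecific binding was defined with 40 μM unlabelled GTPγS. Inhibition was run at 1 nM 7α,25-OHC. Agonist curves were run at 0, 100 nM, 1 μM and 10 μM antagonist. Kd and slope come from Schild regression (x-intercept). Three independent experiments.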

[2] = test system: FLAG-tagged human EBI2 (p38 phosphorylation); test: p38 phosphorylation in CHO cells stably expressing EBI2; assay type: cell-based; conditions: serum-starved CHO EBI2 cells; ptx-sensitive
[3] = test system: FLAG-tagged human EBI2 (ERK1/2 phosphorylation); test: ERK1/2 phosphorylation in CHO cells stably expressing EBI2; assay type: cell-based; conditions: 10 min, read-out: EC50, ERK1/2 activation
EBI2 = conditions: at 5 μM; ref PubChem BioAssay ID: 651636; cited from earlier work

Sequence of FLAG-tagged human EBI2 (P32249 whole entry): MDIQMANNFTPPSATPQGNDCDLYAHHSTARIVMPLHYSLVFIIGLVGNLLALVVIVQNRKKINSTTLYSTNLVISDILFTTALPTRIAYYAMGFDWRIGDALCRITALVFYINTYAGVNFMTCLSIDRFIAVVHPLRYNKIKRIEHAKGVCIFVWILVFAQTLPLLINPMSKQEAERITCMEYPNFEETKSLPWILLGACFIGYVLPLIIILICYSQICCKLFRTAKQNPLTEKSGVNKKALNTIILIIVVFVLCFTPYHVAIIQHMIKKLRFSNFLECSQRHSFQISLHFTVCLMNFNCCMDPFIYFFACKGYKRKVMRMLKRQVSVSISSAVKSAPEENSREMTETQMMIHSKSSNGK

SMILES | pEC50 ([1]; Mus musculus, B-cell, read-out: EC50, chemotaxis) | Concentration at which chemotaxis peaked ([1]; both wt and EBI2-OE B cells) | pEC50 (FLAG-tagged human EBI2) | p38 activation [2] | pEC50 [3] | Suppression of 7α,25-OHC-induced β-arrestin recruitment (EBI2)
C[C@H](CCCC(C)(C)O)[C@H]1CC[C@H]2[C@@H]3[C@H](O)C=C4C[C@@H](O)CC[C@]4(C)[C@H]3CC[C@]12C [7α,25-OHC, 7α,25-dihydroxycholesterol] | 10.00 | 1 nM | 9.00 | dose-dependently activated | 8.52 | –
O=C(/C=C/c1ccc(Cl)cc1)N1CCN(c2c(Cl)cccc2[N+](=O)[O-])CC1 [CID: 5804570] | – | – | – | – | – | best compound
